In ChEMBL document CHEMBL1759990, “Synthesis and SAR of novel quinazolines as potent and brain-penetrant c-jun N-terminal kinase (JNK) inhibitors” (Bioorg Med Chem Lett, 2011):

How the values were obtained:
[1] = molecular target: Mitogen-activated protein kinase 10 (Homo sapiens, UniProt P53779); test: Inhibition of JNK3 by HRTF
Procedure, shortened: (§1)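 HTRF kinase assay with final concentrations of 0.1 nM JNK1 or 0.3 nM JNK3, 0.4 nM biotinylated-ATF2 substrate and 1 mM ATP. Phospho-Thr71-ATF-2 was detected with a Europium-cryptate anti-phospho-Thr71-ATF-2 antibody, with streptavidin-allophycocyanin-XL as acceptor. A 10-point dose-response was run in duplicate and fit to a four-parameter logistic. JNK3 values are means of four or more experiments; JNK1 values are means of two or more.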

[2] = molecular target: Mitogen-activated protein kinase 8 (Homo sapiens, UniProt P45983); test: Inhibition of JNK1 by HRTF; procedure, shortened: as §1
Mitogen-activated protein kinase 8, sequence (P45983 whole entry): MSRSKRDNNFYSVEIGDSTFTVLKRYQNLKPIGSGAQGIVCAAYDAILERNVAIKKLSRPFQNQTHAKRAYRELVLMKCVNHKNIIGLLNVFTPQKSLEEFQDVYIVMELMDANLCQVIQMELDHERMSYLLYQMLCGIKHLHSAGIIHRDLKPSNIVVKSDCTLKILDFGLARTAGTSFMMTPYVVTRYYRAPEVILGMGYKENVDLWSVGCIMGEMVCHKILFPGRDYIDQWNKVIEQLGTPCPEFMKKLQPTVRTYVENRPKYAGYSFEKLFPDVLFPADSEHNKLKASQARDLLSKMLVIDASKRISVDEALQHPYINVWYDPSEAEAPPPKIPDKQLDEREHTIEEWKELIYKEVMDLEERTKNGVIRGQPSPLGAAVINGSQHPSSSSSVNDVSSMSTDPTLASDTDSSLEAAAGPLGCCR

[3] = Drug level in mouse plasma at 10 mg/kg, ip after 2 hrs; type: ADME, organism-based; set-up: dose 10 mg/kg, route intraperitoneal; details: read-out: Drug uptake
Procedure, shortened: (§2)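 Mouse dosed at 10 mg/kg ip. Brain and plasma concentrations (µM) were measured at 2 h.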

[4] = Drug level in mouse brain at 10 mg/kg, ip after 2 hrs; type: ADME, organism-based; set-up: dose 10 mg/kg, route intraperitoneal; details: read-out: Drug uptake; procedure, shortened: as §2
Rattus norvegicus [5] = test: Half life in rat at 1 mg/kg, iv; type: ADME, organism-based; set-up: dose 1 mg/kg, route intravenous; details: in vivo
[6] = Volume of distribution in rat at 1 mg/kg, iv; type: ADME, organism-based; set-up: dose 1 mg/kg, route intravenous; details: in vivo
[7] = AUC in rat at 2 mg/kg, po; type: ADME, organism-based; set-up: dose 2 mg/kg, route oral; details: plasma
[8] = Cmax in rat at 2 mg/kg, po; type: ADME, organism-based; set-up: dose 2 mg/kg, route oral; details: in vivo
Rattus norvegicus [9] = test: Oral bioavailability in rat at 2 mg/kg; type: ADME, organism-based; details: in vivo

Mitogen-activated protein kinase 10, sequence (P53779 whole entry): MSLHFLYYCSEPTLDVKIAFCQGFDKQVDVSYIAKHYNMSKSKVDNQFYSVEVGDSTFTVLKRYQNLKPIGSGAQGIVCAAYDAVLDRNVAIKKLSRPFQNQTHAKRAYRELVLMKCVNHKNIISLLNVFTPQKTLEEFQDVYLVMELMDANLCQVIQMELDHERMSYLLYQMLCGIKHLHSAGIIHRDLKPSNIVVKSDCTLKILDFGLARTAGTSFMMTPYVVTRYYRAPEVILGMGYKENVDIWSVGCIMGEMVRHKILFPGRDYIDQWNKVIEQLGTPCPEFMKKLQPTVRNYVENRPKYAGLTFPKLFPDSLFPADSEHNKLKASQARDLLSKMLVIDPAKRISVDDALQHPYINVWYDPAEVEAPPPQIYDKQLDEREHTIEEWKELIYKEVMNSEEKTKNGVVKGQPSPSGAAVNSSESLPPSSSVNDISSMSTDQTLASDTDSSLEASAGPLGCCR

IC50 [1] | concentration at 2 h [3] | concentration at 2 h [4] | SMILES | further results
90 nM | 17.8 µM | 7.17 µM | Cn1cc(-c2ccc3cnc(Nc4ccc(-n5cnc(N6CCOCC6)n5)cc4)nc3c2)cn1 | IC50 [2]: 50 nM; t1/2 (Rattus norvegicus [5]): 3 h; Vd [6]: 0.8 L/kg; AUC [7]: 6.3 µM·h; Cmax [8]: 0.7 µM; F (Rattus norvegicus [9]): 28%
50 nM | 42.9 µM | 1.31 µM | c1cc(-n2cnc(N3CCOCC3)n2)ccc1Nc1ncc2ccc(-c3cn[nH]c3)cc2n1 | IC50 [2]: 40 nM
700 nM | – | – | c1cc(-n2cnc(N3CCOCC3)n2)ccc1Nc1ncc2ccc(-c3cnoc3)cc2n1 | –
4400 nM | – | – | c1cc(-n2cnc(N3CCOCC3)n2)ccc1Nc1ncc2ccc(N3CCOCC3)cc2n1 | –
210 nM | 26.7 µM | 8.1 µM | c1cncc(-c2ccc3cnc(Nc4ccc(-n5cnc(N6CCOCC6)n5)cc4)nc3c2)c1 | –
730 nM | – | – | Cc1ccc(-c2ccc3cnc(Nc4ccc(-n5cnc(N6CCOCC6)n5)cc4)nc3c2)cn1 | –
> 20000 nM | – | – | c1ccc(-c2ccc3cnc(Nc4ccc(-n5cnc(N6CCOCC6)n5)cc4)nc3c2)cc1 | –
50 nM | – | – | Cc1ccc(-c2ncn(-c3ccc(Nc4ncc5ccc(-c6cn[nH]c6)cc5n4)cc3)n2)cn1 | –
60 nM | 13.1 µM | 1.37 µM | Cn1cc(-c2ccc3cnc(Nc4ccc(-n5cnc(-c6ccccn6)n5)cc4)nc3c2)cn1 | IC50 [2]: 100 nM
30 nM | 2.7 µM | 0.15 µM | Cc1ccc(-c2cccc3cnc(Nc4ccc(-n5cnc(N6CCOCC6)n5)cc4)nc23)cn1 | –
20 nM | 2.2 µM | 0.23 µM | Cn1cc(-c2cccc3cnc(Nc4ccc(-n5cnc(N6CCOCC6)n5)cc4)nc23)cn1 | IC50 [2]: 10 nM
70 nM | 6.1 µM | 1.5 µM | COc1ccc(-c2cccc3cnc(Nc4ccc(-n5cnc(N6CCOCC6)n5)cc4)nc23)cc1F | IC50 [2]: 90 nM
7 nM | – | – | c1cc(-c2nccs2)c2nc(Nc3ccc(-n4cnc(N5CCOCC5)n4)cc3)ncc2c1 | IC50 [2]: 30 nM
60 nM | 5.2 µM | 12.7 µM | c1ccc(-c2cccc3cnc(Nc4ccc(-n5cnc(N6CCOCC6)n5)cc4)nc23)cc1 | IC50 [2]: 50 nM
80 nM | 10.3 µM | 7.6 µM | COc1ccc(-c2cccc3cnc(Nc4ccc(-n5cnc(C)n5)cc4)nc23)cc1F | –
20 nM | 5 µM | 4.5 µM | Cc1ncn(-c2ccc(Nc3ncc4cccc(-c5nccs5)c4n3)cc2)n1 | IC50 [2]: 10 nM

IC50 [1] | concentration at 2 h [3] | concentration at 2 h [4] | SMILES | further results
90 nM | – | – | COc1ccc(-c2cccc3cnc(Nc4ccc(-n5cnc(-c6ccccn6)n5)cc4)nc23)cc1F | –
30 nM | 2.31 µM | 0.23 µM | Cc1ccc(-c2cccc3cnc(Nc4ccc(-n5cnc(C)n5)cc4)nc23)cn1 | –
60 nM | 0.78 µM | 1.06 µM | Cc1ccc(-c2cccc3cnc(Nc4ccc5c(c4)OCO5)nc23)cn1 | –
170 nM | – | – | Cc1ccc(-c2cccc3cnc(Nc4ccc(F)cc4)nc23)cn1 | –
90 nM | – | – | Cc1ccc(-c2cccc3cnc(Nc4ccc(C(=O)N5CCOCC5)cc4)nc23)cn1 | –
50 nM | – | – | Cc1ccc(-c2cccc3cnc(NC4CCC(O)CC4)nc23)cn1 (stereo not given) | –
30 nM | – | – | Cc1ccc(-c2cccc3cnc(N[C@H]4CC[C@@H](C(=O)N5CCCC5)CC4)nc23)cn1 | –
40 nM | 10.4 µM | 8.3 µM | Cn1cc(-c2ccc3cnc(Nc4ccc(-n5cnc(N6CCOCC6)n5)cc4)nc3c2Cl)cn1 | t1/2 (Rattus norvegicus [5]): 3 h; Vd [6]: 1.4 L/kg; AUC [7]: 2.3 µM·h; Cmax [8]: 0.3 µM; F (Rattus norvegicus [9]): 19%
63 nM | 4.3 µM | 7.2 µM | CC(C)n1cc(-c2ccc3cnc(Nc4ccc(-n5cnc(N6CCOCC6)n5)cc4)nc3c2Cl)cn1 | –
10 nM | 7.4 µM | 7.6 µM | Cc1c(-c2cnn(C)c2)ccc2cnc(Nc3ccc(-n4cnc(N5CCOCC5)n4)cc3)nc12 | –
190 nM | 8.3 µM | 5.6 µM | Cn1cc(-c2ccc3cnc(Nc4ccc(-n5cnc(N6CCOCC6)n5)cc4)nc3c2C(F)(F)F)cn1 | –
20 nM | 10.6 µM | 5 µM | Cn1cc(-c2ccc3cnc(Nc4ccc(-n5cnc(N6CCOCC6)n5)cc4)nc3c2C2CC2)cn1 | –
9 nM | 6.3 µM | 0.22 µM | Cn1cc(-c2ccc3cnc(Nc4ccc(-n5cnc(N6CCOCC6)n5)cc4)nc3c2-c2cnn(C)c2)cn1 | –
10 nM | 6.4 µM | 1.1 µM | Cn1cc(-c2ccc3cnc(Nc4ccc(-n5cnc(N6CCOCC6)n5)cc4)nc3c2-c2ccccc2)cn1 | –
4 nM | 9.4 µM | 4.9 µM | COc1c(-c2cnn(C)c2)ccc2cnc(Nc3ccc(-n4cnc(N5CCOCC5)n4)cc3)nc12 | F (Rattus norvegicus [9]): 8%
